Measured values from different studies.
Lines come from different studies, so protocols differ.
Target: Serine-protein kinase ATM (ATM, Homo sapiens, UniProt Q13315)

COc1cccc2c(NCc3ccccc3)nc(-n3c(N)nc4ccccc43)nc12 — inhibition (target engagement in cells; inhibitor; chemoproteomics; 20 mM): -4.3%
Cc1cc(NC(=O)c2cccc3cc(-c4cccc5[nH]nc(N)c45)ccc23)ccc1F — activity vs control (enzyme activity; inhibitor; 0.1 µM): 94%
Cc1ccc(NC(=O)c2ccc(C)c(C(F)(F)F)c2)cc1C#Cc1nn(C2CCC(O)CC2)c2ncnc(N)c12 (centres unmarked) — remaining signal (cell-free assay; 10 µM): 102%
Cc1cnc(NC2CCOCC2)nc1-n1cnc(C(=O)NC(CN)c2cc(F)cc(Cl)c2)c1 (centres unmarked) — remaining activity (enzyme activity; inhibitor; radiometric; 1 µM): 102%
COc1cc(Cl)c(C(=O)N[C@@H](CN[C@H]2CC[C@@H](N)CC2)Cc2ccc(C#N)cc2)cc1-c1ccc(CN[C@H](C)c2ccc(C)cc2)o1 — remaining activity (enzyme activity; inhibitor; 1 µM): 106%
CCCCNc1ncc2c(-c3ccc(F)cc3)nn(C[C@H]3CC[C@H](N)CC3)c2n1 — inhibition (target engagement in cells; inhibitor; chemoproteomics; 20 mM): 57.4%
CN1CC(Oc2cnc(C#N)cc2-c2ccn3nc(NC(=O)C4CC4)cc3c2)C1 — inhibition (enzyme activity; inhibitor; 1 µM): 14%
Cc1ccc(C(=O)NCc2ccsc2)cc1C#Cc1cn(C(C)C)c2ncnc(N)c12 — activity vs control (enzyme activity; inhibitor; 1 µM): 101%
